# Legend:
# [1] = target: Gonadotropin-releasing hormone receptor (Homo sapiens, UniProt P30968, S168A); assay: Displacement of [125I]-His5, D-Tyr6]GnRH from mutant GnRHR, GnRHR S168A
# [2] = target: Gonadotropin-releasing hormone receptor (Homo sapiens, UniProt P30968, H306E); assay: Displacement of [125I]-His5, D-Tyr6]GnRH from mutant GnRHR, GnRHR H306E
# Outline: (§1)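 Human GnRH-R (wild type or site-directed point mutant) was transiently expressed in COS-7 cells by electroporation, with cells cultured 36-48 h before membranes were prepared. Membranes (5-20 µg per point) were incubated 2 h at room temperature with 0.3 nM tracer and varying competitor in HEPES pH 7.5, 150 mM NaCl, 0.1% BSA, then filtered and counted.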
# [3] = target: Gonadotropin-releasing hormone receptor (Homo sapiens, UniProt P30968, M24A); assay: Displacement of [125I]-His5, D-Tyr6]GnRH from mutant GnRHR, GnRHR M24A; outline: as §1
# [4] = target: Gonadotropin-releasing hormone receptor (Homo sapiens, UniProt P30968, D293A); assay: Displacement of [125I]-His5, D-Tyr6]GnRH from mutant GnRHR, GnRHR D293A; outline: as §1
# [5] = target: Gonadotropin-releasing hormone receptor (Homo sapiens, UniProt P30968, S203K); assay: Displacement of [125I]-His5, D-Tyr6]GnRH from mutant GnRHR, GnRHR S203K
# [6] = target: Gonadotropin-releasing hormone receptor (Homo sapiens, UniProt P30968); assay: Displacement of [125I]-His5, D-Tyr6]GnRH from human wild type GnRHR; outline: as §1
# [7] = target: Gonadotropin-releasing hormone receptor (Homo sapiens, UniProt P30968, K191E); assay: Displacement of [125I]-His5, D-Tyr6]GnRH from mutant GnRHR, GnRHR K191E; outline: as §1
# [8] = target: Gonadotropin-releasing hormone receptor (Homo sapiens, UniProt P30968, Y283F); assay: Displacement of [125I]-His5, D-Tyr6]GnRH from mutant GnRHR, GnRHR Y283F
# [9] = target: Gonadotropin-releasing hormone receptor (Homo sapiens, UniProt P30968, H306A); assay: Displacement of [125I]-His5, D-Tyr6]GnRH from mutant GnRHR, GnRHR H306A; outline: as §1
# [10] = target: Gonadotropin-releasing hormone receptor (Homo sapiens, UniProt P30968, T51A); assay: Displacement of [125I]-His5, D-Tyr6]GnRH from mutant GnRHR, GnRHR T51A
# [11] = target: Gonadotropin-releasing hormone receptor (Homo sapiens, UniProt P30968, E111K); assay: Displacement of [125I]-His5, D-Tyr6]GnRH from mutant GnRHR, GnRHR E111K; outline: as §1
# [12] = target: Gonadotropin-releasing hormone receptor (Homo sapiens, UniProt P30968, D293K); assay: Displacement of [125I]-His5, D-Tyr6]GnRH from mutant GnRHR, GnRHR D293K; outline: as §1
# [13] = target: Gonadotropin-releasing hormone receptor (Homo sapiens, UniProt P30968, N305K); assay: Displacement of [125I]-His5, D-Tyr6]GnRH from mutant GnRHR, GnRHR N305K; outline: as §1
# [14] = target: Gonadotropin-releasing hormone receptor (Homo sapiens, UniProt P30968, T190K); assay: Displacement of [125I]-His5, D-Tyr6]GnRH from mutant GnRHR, GnRHR T190K
# [15] = target: Gonadotropin-releasing hormone receptor (Homo sapiens, UniProt P30968, N315A); assay: Displacement of [125I]-His5, D-Tyr6]GnRH from mutant GnRHR, GnRHR N315A; outline: as §1
# [16] = target: Gonadotropin-releasing hormone receptor (Homo sapiens, UniProt P30968, M24I); assay: Displacement of [125I]-His5, D-Tyr6]GnRH from mutant GnRHR, GnRHR M24I; outline: as §1
# [17] = target: Gonadotropin-releasing hormone receptor (Homo sapiens, UniProt P30968, S186K); assay: Displacement of [125I]-His5, D-Tyr6]GnRH from mutant GnRHR, GnRHR S186K
# [18] = target: Gonadotropin-releasing hormone receptor (Homo sapiens, UniProt P30968, Q189K); assay: Displacement of [125I]-His5, D-Tyr6]GnRH from mutant GnRHR, GnRHR Q189K; outline: as §1
# [19] = target: Gonadotropin-releasing hormone receptor (Homo sapiens, UniProt P30968, E111Q); assay: Displacement of [125I]-His5, D-Tyr6]GnRH from mutant GnRHR, GnRHR E111Q; outline: as §1
# [20] = target: Gonadotropin-releasing hormone receptor (Homo sapiens, UniProt P30968, Y290F); assay: Displacement of [125I]-His5, D-Tyr6]GnRH from mutant GnRHR, GnRHR Y290F
# [21] = target: Gonadotropin-releasing hormone receptor (Homo sapiens, UniProt P30968, Q189E); assay: Displacement of [125I]-His5, D-Tyr6]GnRH from mutant GnRHR, GnRHR Q189E; outline: as §1
# [22] = target: Gonadotropin-releasing hormone receptor (Homo sapiens, UniProt P30968, D293N); assay: Displacement of [125I]-His5, D-Tyr6]GnRH from mutant GnRHR, GnRHR D293N; outline: as §1
# [23] = target: Gonadotropin-releasing hormone receptor (Homo sapiens, UniProt P30968, W291F); assay: Displacement of [125I]-His5, D-Tyr6]GnRH from mutant GnRHR, GnRHR W291F
# [24] = target: Gonadotropin-releasing hormone receptor (Homo sapiens, UniProt P30968, N27E); assay: Displacement of [125I]-His5, D-Tyr6]GnRH from mutant GnRHR, GnRHR N27E; outline: as §1
# [25] = target: Gonadotropin-releasing hormone receptor (Homo sapiens, UniProt P30968, N27A); assay: Displacement of [125I]-His5, D-Tyr6]GnRH from mutant GnRHR, GnRHR N27A; outline: as §1
# [26] = target: Gonadotropin-releasing hormone receptor (Homo sapiens, UniProt P30968, D302A); assay: Displacement of [125I]-His5, D-Tyr6]GnRH from mutant GnRHR, GnRHR D302A; outline: as §1
# [27] = target: Gonadotropin-releasing hormone receptor (Homo sapiens, UniProt P30968, L300A); assay: Displacement of [125I]-His5, D-Tyr6]GnRH from mutant GnRHR, GnRHR L300A; outline: as §1
# [28] = target: Gonadotropin-releasing hormone receptor (Homo sapiens, UniProt P30968, F309Q); assay: Displacement of [125I]-His5, D-Tyr6]GnRH from mutant GnRHR, GnRHR F309Q; outline: as §1
# [29] = target: Gonadotropin-releasing hormone receptor (Homo sapiens, UniProt P30968, W280F); assay: Displacement of [125I]-His5, D-Tyr6]GnRH from mutant GnRHR, GnRHR W280F
# [30] = target: Gonadotropin-releasing hormone receptor (Homo sapiens, UniProt P30968, F272L); assay: Displacement of [125I]-His5, D-Tyr6]GnRH from mutant GnRHR, GnRHR F272L; outline: as §1
# Chain of Gonadotropin-releasing hormone receptor (Homo sapiens, UniProt P30968, F272L) (P30968 whole entry F272L): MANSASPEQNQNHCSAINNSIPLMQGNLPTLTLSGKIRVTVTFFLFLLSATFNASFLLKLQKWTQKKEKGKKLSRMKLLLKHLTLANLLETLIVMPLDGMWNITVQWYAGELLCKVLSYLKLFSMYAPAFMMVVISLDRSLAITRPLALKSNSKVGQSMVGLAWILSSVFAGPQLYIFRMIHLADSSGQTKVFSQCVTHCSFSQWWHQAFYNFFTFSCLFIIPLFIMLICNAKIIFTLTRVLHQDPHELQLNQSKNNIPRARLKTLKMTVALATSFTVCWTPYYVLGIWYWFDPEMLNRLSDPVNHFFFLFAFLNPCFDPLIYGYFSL
# Chain of Gonadotropin-releasing hormone receptor (Homo sapiens, UniProt P30968, H306E) (P30968 whole entry H306E): as the sequence (P30968 whole entry F272L) above, with L272F, H306E counted along it
# Chain of Gonadotropin-releasing hormone receptor (Homo sapiens, UniProt P30968, H306A) (P30968 whole entry H306A): as the sequence (P30968 whole entry F272L) above, with L272F, H306A counted along it
# Chain of Gonadotropin-releasing hormone receptor (Homo sapiens, UniProt P30968, M24I) (P30968 whole entry M24I): as the sequence (P30968 whole entry F272L) above, with M24I, L272F counted along it
# Chain of Gonadotropin-releasing hormone receptor (Homo sapiens, UniProt P30968, N315A) (P30968 whole entry N315A): as the sequence (P30968 whole entry F272L) above, with L272F, N315A counted along it
# Chain of Gonadotropin-releasing hormone receptor (Homo sapiens, UniProt P30968, M24A) (P30968 whole entry M24A): as the sequence (P30968 whole entry F272L) above, with M24A, L272F counted along it
# Chain of Gonadotropin-releasing hormone receptor (Homo sapiens, UniProt P30968, S203K) (P30968 whole entry S203K): as the sequence (P30968 whole entry F272L) above, with S203K, L272F counted along it
# Chain of Gonadotropin-releasing hormone receptor (Homo sapiens, UniProt P30968, F309Q) (P30968 whole entry F309Q): as the sequence (P30968 whole entry F272L) above, with L272F, F309Q counted along it
# Chain of Gonadotropin-releasing hormone receptor (Homo sapiens, UniProt P30968, Q189E) (P30968 whole entry Q189E): as the sequence (P30968 whole entry F272L) above, with Q189E, L272F counted along it
# Chain of Gonadotropin-releasing hormone receptor (Homo sapiens, UniProt P30968, Y283F) (P30968 whole entry Y283F): as the sequence (P30968 whole entry F272L) above, with L272F, Y283F counted along it
# Chain of Gonadotropin-releasing hormone receptor (Homo sapiens, UniProt P30968) (P30968 whole entry): as the sequence (P30968 whole entry F272L) above, with L272F counted along it
# Chain of Gonadotropin-releasing hormone receptor (Homo sapiens, UniProt P30968, N305K) (P30968 whole entry N305K): as the sequence (P30968 whole entry F272L) above, with L272F, N305K counted along it
# Chain of Gonadotropin-releasing hormone receptor (Homo sapiens, UniProt P30968, D293N) (P30968 whole entry D293N): as the sequence (P30968 whole entry F272L) above, with L272F, D293N counted along it
# Chain of Gonadotropin-releasing hormone receptor (Homo sapiens, UniProt P30968, W280F) (P30968 whole entry W280F): as the sequence (P30968 whole entry F272L) above, with L272F, W280F counted along it
IC50 [1] [nM],IC50 [2] [nM],IC50 [3] [nM],IC50 [4] [nM],IC50 [5] [nM],IC50 [6] [nM],IC50 [7] [nM],IC50 [8] [nM],IC50 [9] [nM],IC50 [10] [nM],IC50 [11] [nM],IC50 [12] [nM],IC50 [13] [nM],IC50 [14] [nM],IC50 [15] [nM],IC50 [16] [nM],IC50 [17] [nM],IC50 [18] [nM],IC50 [19] [nM],IC50 [20] [nM],SMILES,also measured
8.9,48.8,17.9,24.5,14.6,17.7,11,108,23.3,15.8,13.6,56.1,3.7,19.8,47.1,23.2,13.1,15.8,11.5,39.6,COc1c(C)cc(-c2[nH]c3ccc(C(C)(C)C(=O)N(CC(C)C)CC(C)C)cc3c2[C@H](C)CNCCc2ccccc2)cc1C,IC50 [21]: 15.7 nM; IC50 [22]: 32.6 nM; IC50 [23]: 6.8 nM; IC50 [24]: 10.8 nM; IC50 [25]: 8.8 nM; IC50 [26]: 11 nM; IC50 [27]: 87.9 nM; IC50 [28]: 222 nM; IC50 [29]: 139 nM; IC50 [30]: 16.9 nM
4,52.8,5.9,5.7,3.1,8.1,3.7,316,50.6,3.1,10.5,4.8,12.4,3.7,0.8,2.2,4.1,2.4,3.3,48.8,CC(C)C[C@H](NC(=O)[C@@H](Cc1ccc(O)cc1)NC(=O)[C@H](Cc1c[nH]cn1)NC(=O)[C@H](CO)NC(=O)[C@H](Cc1c[nH]c2ccccc12)NC(=O)[C@H](Cc1c[nH]cn1)NC(=O)[C@@H]1CCC(=O)N1)C(=O)N[C@@H](CCCN=C(N)N)C(=O)N1CCC[C@H]1C(=O)NCC(N)=O,IC50 [21]: 16.7 nM; IC50 [22]: 4.7 nM; IC50 [23]: 60.1 nM; IC50 [24]: 3.8 nM; IC50 [25]: 5.8 nM; IC50 [26]: 42.2 nM; IC50 [27]: 18.2 nM; IC50 [28]: 65.1 nM; IC50 [29]: 10.3 nM; IC50 [30]: 4.4 nM
